# According to ChEMBL document CHEMBL1145832, “Histamine-releasing activity and binding to the FcepsilonRI alpha human mast cell receptor subunit of mast cell degranulating peptide analogues with alanine substitutions” (J Med Chem, 2003):
# pIC50: −log10 of the molar value. Where a SMILES comes first, the peptide text is derived from it.
# Assays:
# [1] = molecular target: T1, High affinity immunoglobulin epsilon receptor subunit alpha (Homo sapiens, UniProt P12319); test: Binding affinity towards Fc-epsilon RI-alpha human mast cell receptor was determined
# T1 sequence (P12319 whole entry): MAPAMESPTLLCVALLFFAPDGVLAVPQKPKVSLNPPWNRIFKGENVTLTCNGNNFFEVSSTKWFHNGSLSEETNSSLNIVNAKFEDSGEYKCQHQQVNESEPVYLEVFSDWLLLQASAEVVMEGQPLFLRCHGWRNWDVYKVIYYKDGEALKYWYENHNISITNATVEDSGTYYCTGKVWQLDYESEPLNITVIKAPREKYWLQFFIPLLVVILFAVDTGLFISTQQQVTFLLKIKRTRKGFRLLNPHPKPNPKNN
# Summary of the method: (§1)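 Competitive fluorescence polarization: FcεRIα subunit of human IgE receptor expressed in insect cells (7 nM) with fluorescein-labelled MCD peptide tracer (4 nM) in PBS pH 7.4, unlabelled peptide 7–500 μM, 25 °C 5 min. Ex 485/em 535 nm, mP; tracer-alone background subtracted; mean of many consecutive readings; IC50 by nonlinear regression.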
# Rattus norvegicus = species: Rattus norvegicus; test: Concentration of peptide at 50% maximal histamine release at concentration 10e-5 M; type: functional
# Summary of the method: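 Rat peritoneal mast cells (Sprague–Dawley) lavaged into carbonate- and divalent-cation-free Tyrode's with 15 mM Hepes pH 7.2, 0.1% BSA, purified on Accudenz gradient; (1–2) × 10^3 cells/well with peptide, 37 °C 20 min. Residual cellular histamine freed by Triton X-100 then TFA, measured fluorometrically with phthalaldehyde/NaOH; n = 6; nonlinear regression.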
# [2] = molecular target: T1, High affinity immunoglobulin epsilon receptor subunit alpha; test: Binding affinity towards Fc-epsilon RI-alpha mast cell receptor human mast cell receptor was determined; summary of the method: as §1
pIC50 [1],SMILES,ED50 (Rattus norvegicus),also measured
–,CC[C@H](C)[C@H](N)C(=O)N[C@@H](CCCCN)C(=O)N[C@@H](CS)C(=O)N[C@@H](CC(N)=O)C(=O)N[C@@H](CS)C(=O)N[C@@H](C)C(=O)N[C@@H](CCCN=C(N)N)C(=O)N[C@@H](Cc1c[nH]cn1)C(=O)N[C@H](C(=O)N[C@H](C(=O)N[C@@H](CCCCN)C(=O)N1CCC[C@H]1C(=O)N[C@@H](Cc1c[nH]cn1)C(=O)N[C@H](C(=O)N[C@@H](CS)C(=O)N[C@@H](CCCN=C(N)N)C(=O)N[C@@H](CCCCN)C(=O)N[C@H](C(=O)N[C@@H](CS)C(=O)NCC(=O)N[C@@H](CCCCN)C(=O)N[C@@H](CC(N)=O)C(N)=O)[C@@H](C)CC)[C@@H](C)CC)[C@@H](C)CC)C(C)C (H-IKCNCARHVIKPHICRKICGKN-NH2),12.54,–
4.15,CC[C@H](C)[C@H](N)C(=O)N[C@@H](CCCCN)C(=O)N[C@@H](CS)C(=O)N[C@@H](CC(N)=O)C(=O)N[C@@H](CS)C(=O)N[C@@H](C)C(=O)N[C@@H](CCCNC(=N)N)C(=O)N[C@@H](Cc1cnc[nH]1)C(=O)N[C@H](C(=O)N[C@H](C(=O)N[C@@H](CCCCN)C(=O)N1CCC[C@H]1C(=O)N[C@@H](Cc1cnc[nH]1)C(=O)N[C@H](C(=O)N[C@@H](CS)C(=O)N[C@@H](CCCNC(=N)N)C(=O)N[C@@H](CCCCN)C(=O)N[C@H](C(=O)N[C@@H](CS)C(=O)NCC(=O)N[C@@H](CCCCN)C(=O)N[C@@H](CC(N)=O)C(N)=O)[C@@H](C)CC)[C@@H](C)CC)[C@@H](C)CC)C(C)C (H-IKCNCARHVIKPHICRKICGKN-NH2),–,–
–,CC[C@H](C)[C@H](N)C(=O)N[C@@H](CCCCN)C(=O)N[C@@H](CS)C(=O)N[C@@H](CC(N)=O)C(=O)N[C@@H](CS)C(=O)N[C@@H](CCCCN)C(=O)N[C@@H](CCCN=C(N)N)C(=O)N[C@@H](Cc1c[nH]cn1)C(=O)N[C@H](C(=O)N[C@H](C(=O)N[C@@H](C)C(=O)N1CCC[C@H]1C(=O)N[C@@H](Cc1c[nH]cn1)C(=O)N[C@H](C(=O)N[C@@H](CS)C(=O)N[C@@H](CCCN=C(N)N)C(=O)N[C@@H](CCCCN)C(=O)N[C@H](C(=O)N[C@@H](CS)C(=O)NCC(=O)N[C@@H](CCCCN)C(=O)N[C@@H](CC(N)=O)C(N)=O)[C@@H](C)CC)[C@@H](C)CC)[C@@H](C)CC)C(C)C (H-IKCNCKRHVIAPHICRKICGKN-NH2),1.07,–
3.82,CC[C@H](C)[C@H](N)C(=O)N[C@@H](CCCCN)C(=O)N[C@@H](CS)C(=O)N[C@@H](CC(N)=O)C(=O)N[C@@H](CS)C(=O)N[C@@H](CCCCN)C(=O)N[C@@H](CCCNC(=N)N)C(=O)N[C@@H](Cc1cnc[nH]1)C(=O)N[C@H](C(=O)N[C@H](C(=O)N[C@@H](C)C(=O)N1CCC[C@H]1C(=O)N[C@@H](Cc1cnc[nH]1)C(=O)N[C@H](C(=O)N[C@@H](CS)C(=O)N[C@@H](CCCNC(=N)N)C(=O)N[C@@H](CCCCN)C(=O)N[C@H](C(=O)N[C@@H](CS)C(=O)NCC(=O)N[C@@H](CCCCN)C(=O)N[C@@H](CC(N)=O)C(N)=O)[C@@H](C)CC)[C@@H](C)CC)[C@@H](C)CC)C(C)C (H-IKCNCKRHVIAPHICRKICGKN-NH2),–,–
–,CC[C@H](C)[C@H](N)C(=O)N[C@@H](CCCCN)C(=O)N[C@@H](CS)C(=O)N[C@@H](CC(N)=O)C(=O)N[C@@H](CS)C(=O)N[C@@H](CCCCN)C(=O)N[C@@H](CCCN=C(N)N)C(=O)N[C@@H](Cc1c[nH]cn1)C(=O)N[C@H](C(=O)N[C@H](C(=O)N[C@@H](CCCCN)C(=O)N1CCC[C@H]1C(=O)N[C@@H](Cc1c[nH]cn1)C(=O)N[C@H](C(=O)N[C@@H](CS)C(=O)N[C@@H](CCCN=C(N)N)C(=O)N[C@@H](C)C(=O)N[C@H](C(=O)N[C@@H](CS)C(=O)NCC(=O)N[C@@H](CCCCN)C(=O)N[C@@H](CC(N)=O)C(N)=O)[C@@H](C)CC)[C@@H](C)CC)[C@@H](C)CC)C(C)C (H-IKCNCKRHVIKPHICRAICGKN-NH2),0.77,–
3.82,CC[C@H](C)[C@H](N)C(=O)N[C@@H](CCCCN)C(=O)N[C@@H](CS)C(=O)N[C@@H](CC(N)=O)C(=O)N[C@@H](CS)C(=O)N[C@@H](CCCCN)C(=O)N[C@@H](CCCNC(=N)N)C(=O)N[C@@H](Cc1cnc[nH]1)C(=O)N[C@H](C(=O)N[C@H](C(=O)N[C@@H](CCCCN)C(=O)N1CCC[C@H]1C(=O)N[C@@H](Cc1cnc[nH]1)C(=O)N[C@H](C(=O)N[C@@H](CS)C(=O)N[C@@H](CCCNC(=N)N)C(=O)N[C@@H](C)C(=O)N[C@H](C(=O)N[C@@H](CS)C(=O)NCC(=O)N[C@@H](CCCCN)C(=O)N[C@@H](CC(N)=O)C(N)=O)[C@@H](C)CC)[C@@H](C)CC)[C@@H](C)CC)C(C)C (H-IKCNCKRHVIKPHICRAICGKN-NH2),–,–
–,CC[C@H](C)[C@H](N)C(=O)N[C@@H](CCCCN)C(=O)N[C@@H](CS)C(=O)N[C@@H](CC(N)=O)C(=O)N[C@@H](CS)C(=O)N[C@@H](CCCCN)C(=O)N[C@@H](CCCN=C(N)N)C(=O)N[C@@H](Cc1c[nH]cn1)C(=O)N[C@H](C(=O)N[C@H](C(=O)N[C@@H](CCCCN)C(=O)N1CCC[C@H]1C(=O)N[C@@H](Cc1c[nH]cn1)C(=O)N[C@H](C(=O)N[C@@H](CS)C(=O)N[C@@H](CCCN=C(N)N)C(=O)N[C@@H](CCCCN)C(=O)N[C@H](C(=O)N[C@@H](CS)C(=O)NCC(=O)N[C@@H](CCCCN)C(=O)N[C@@H](CC(N)=O)C(N)=O)[C@@H](C)CC)[C@@H](C)CC)[C@@H](C)CC)C(C)C (H-IKCNCKRHVIKPHICRKICGKN-NH2),–,pIC50 [2]: 3.94

SMILES,pIC50 [1],ED50 (Rattus norvegicus),also measured
CC[C@H](C)[C@H](N)C(=O)N[C@@H](C)C(=O)N[C@@H](CS)C(=O)N[C@@H](CC(N)=O)C(=O)N[C@@H](CS)C(=O)N[C@@H](CCCCN)C(=O)N[C@@H](CCCN=C(N)N)C(=O)N[C@@H](Cc1c[nH]cn1)C(=O)N[C@H](C(=O)N[C@H](C(=O)N[C@@H](CCCCN)C(=O)N1CCC[C@H]1C(=O)N[C@@H](Cc1c[nH]cn1)C(=O)N[C@H](C(=O)N[C@@H](CS)C(=O)N[C@@H](CCCN=C(N)N)C(=O)N[C@@H](CCCCN)C(=O)N[C@H](C(=O)N[C@@H](CS)C(=O)NCC(=O)N[C@@H](CCCCN)C(=O)N[C@@H](CC(N)=O)C(N)=O)[C@@H](C)CC)[C@@H](C)CC)[C@@H](C)CC)C(C)C (H-IACNCKRHVIKPHICRKICGKN-NH2),4.09,–,–
CC[C@H](C)[C@H](N)C(=O)N[C@@H](CCCCN)C(=O)N[C@@H](CS)C(=O)N[C@@H](CC(N)=O)C(=O)N[C@@H](CS)C(=O)N[C@@H](CCCCN)C(=O)N[C@@H](CCCN=C(N)N)C(=O)N[C@@H](Cc1c[nH]cn1)C(=O)N[C@H](C(=O)N[C@H](C(=O)N[C@@H](CCCCN)C(=O)N1CCC[C@H]1C(=O)N[C@@H](Cc1c[nH]cn1)C(=O)N[C@H](C(=O)N[C@@H](CS)C(=O)N[C@@H](CCCN=C(N)N)C(=O)N[C@@H](CCCCN)C(=O)N[C@H](C(=O)N[C@@H](CS)C(=O)NCC(=O)N[C@@H](C)C(=O)N[C@@H](CC(N)=O)C(N)=O)[C@@H](C)CC)[C@@H](C)CC)[C@@H](C)CC)C(C)C (H-IKCNCKRHVIKPHICRKICGAN-NH2),3.82,–,–
